Data as given in ChEMBL document CHEMBL4342473, “Lead Optimization of Benzoxazolone Carboxamides as Orally Bioavailable and CNS Penetrant Acid Ceramidase Inhibitors” (J Med Chem, 2020).
Activity calls are given as the source filed them. The rule behind the calls is not given here.

Key:
[1] = molecular target: T1, Acid ceramidase (Homo sapiens) (UniProt Q13510); test: Inhibition of acid ceramidase in human SH-SY5Y cells assessed as change in intracellular accumulation of SM (d18:1/16:0) at 10 uM measured up to 6 hrs by LC/MS analysis; type: cell-based
T1 sequence (whole entry): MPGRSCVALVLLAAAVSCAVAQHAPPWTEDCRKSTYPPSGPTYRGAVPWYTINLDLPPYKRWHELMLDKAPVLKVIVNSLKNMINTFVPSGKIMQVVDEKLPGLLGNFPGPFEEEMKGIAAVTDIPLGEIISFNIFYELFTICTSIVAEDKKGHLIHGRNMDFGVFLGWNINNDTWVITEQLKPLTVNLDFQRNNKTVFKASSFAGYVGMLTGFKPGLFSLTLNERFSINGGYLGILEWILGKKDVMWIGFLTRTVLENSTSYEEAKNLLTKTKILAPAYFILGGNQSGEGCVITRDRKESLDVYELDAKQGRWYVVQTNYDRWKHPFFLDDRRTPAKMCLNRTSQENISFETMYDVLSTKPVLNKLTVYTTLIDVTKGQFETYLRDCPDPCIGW
Summary of the method: (§1)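 Human neuroblastoma SH-SY5Y cells incubated with compound at 10 μM for 30 min, 1 h, 3 h and 6 h; AC activity by LC/MS-based activity assay; Cer (d18:0/16:0), Cer (d18:1/16:0), sphingosine, SM (d18:1/16:0) and HexCer (d18:1/16:0) quantified by LC/MS.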

[2] = molecular target: T1, Acid ceramidase (Homo sapiens); test: Inhibition of acid ceramidase in human SH-SY5Y cells assessed as increase in intracellular accumulation of Cer (d18:1/16:0) at 10 uM measured up to 6 hrs by LC/MS analysis; type: cell-based; summary of the method: as §1
[3] = molecular target: T1, Acid ceramidase (Homo sapiens); test: Inhibition of acid ceramidase in human SH-SY5Y cells assessed as change in intracellular accumulation of SM (d18:1/16:0) up to 10 uM measured after 3 hrs by LC/MS analysis; type: cell-based
Summary of the method: (§2)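 SH-SY5Y neuroblastoma cells exposed 3 h to 1, 2.5, 5 and 10 μM; AC activity by LC/MS-based assay; ceramide species, sphingosine, SM and HexCer (d18:1/16:0) quantified by LC/MS; means ± S.E.M. of at least six determinations, experiment repeated twice.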

[4] = molecular target: T1, Acid ceramidase (Homo sapiens); test: Inhibition of acid ceramidase in human SH-SY5Y cells assessed as increase in intracellular accumulation of Cer (d18:1/16:0) measured after 3 hrs by LC/MS analysis; type: cell-based; summary of the method: as §2
[5] = Unbound plasma concentration in twitcher mouse model of Krabbe's disease at 30 mg/kg, ip administered once daily for 20 days measured 1 hr post-last dose; type: ADME, organism-based; settings: in vivo
Summary of the method: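 Twitcher mice dosed i.p. once daily for 20 days, sacrificed 1 h after last dose (day 20); drug measured in plasma and brain; unbound levels from unbound fractions (mean of two technical replicates); N = 3 males + 3 females per group.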

Mus musculus [6] = test: Neuroprotective activity in ip dosed Twitcher mouse model of Krabbe's disease assessed as reduction in GalSph (d18:1) level in brain administered once daily for 20 days measured 1 hr post-last dose by MS analysis; type: functional, organism-based
Summary of the method: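 Twitcher mice dosed i.p. at 30 or 90 mg kg–1 once daily for 20 days from postnatal day 10; sacrificed 1 h after last dose; brain GalSph (d18:1) measured; N = 3 males + 3 females per group.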

[7] = Ratio of unbound drug level in brain of C57BL/6J/129SvEV mouse model of Gaucher's disease at 90 mg/kg, ip administered once daily for 14 days measured 1 hr post-last dose to EC50 for inhibition of acid ceramidase in Krabbe's disease patient-derived primary fibroblasts; type: organism-based; settings: in vivo
Summary of the method: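 Gaucher-model 4L;C* mice (N = 4–8, mixed sexes) got 30 or 90 mg kg–1 i.p. once daily for 14 days from postnatal day 5 and were sacrificed 1 h after the day-14 dose. Compound levels were measured in plasma and brain, and unbound brain level came from brain fraction unbound (two technical replicates). The reference EC50 was from Krabbe patient primary fibroblasts incubated 2 h across concentrations (two independent experiments, duplicates).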

[8] = molecular target: T1, Acid ceramidase (Homo sapiens); test: Inhibition of acid ceramidase in human SH-SY5Y cells at 10 uM using N-lauroyl ceramide as substrate by LC/MS analysis; type: cell-based; settings: TDE = time-dependent effect; summary of the method: as §1
[9] = molecular target: T2, Lysosomal acid glucosylceramidase (Homo sapiens) (UniProt P04062); test: Inhibition of human full length GCase at 1 to 10 uM using 4-MUG as fluorogenic substrate incubated for 15 mins by fluorescence based assay
T2 sequence (whole entry): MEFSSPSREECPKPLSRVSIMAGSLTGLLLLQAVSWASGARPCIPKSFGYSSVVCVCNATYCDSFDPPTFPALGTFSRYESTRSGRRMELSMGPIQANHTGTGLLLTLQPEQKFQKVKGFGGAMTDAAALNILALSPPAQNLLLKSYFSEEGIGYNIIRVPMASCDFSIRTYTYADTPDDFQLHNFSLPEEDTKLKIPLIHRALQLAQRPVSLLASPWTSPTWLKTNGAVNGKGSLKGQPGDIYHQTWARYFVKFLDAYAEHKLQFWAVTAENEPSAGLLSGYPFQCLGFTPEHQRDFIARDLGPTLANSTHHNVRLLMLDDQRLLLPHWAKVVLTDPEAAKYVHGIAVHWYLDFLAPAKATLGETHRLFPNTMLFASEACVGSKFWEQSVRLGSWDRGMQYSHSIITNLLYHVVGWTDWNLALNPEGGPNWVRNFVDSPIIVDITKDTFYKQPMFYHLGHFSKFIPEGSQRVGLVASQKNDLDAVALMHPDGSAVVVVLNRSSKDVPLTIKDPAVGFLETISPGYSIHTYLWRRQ

[10] = Unbound plasma concentration in C57BL/6J/129SvEV mouse model of Gaucher's disease at 90 mg/kg, ip administered once daily for 14 days measured 1 hr post last dose; type: ADME, organism-based; settings: in vivo
Summary of the method: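 4L;C* mice dosed i.p. once daily for 14 days, killed 1 h after last dose (day 14); plasma and brain drug levels measured; unbound concentrations from plasma and brain unbound fractions (mean of two technical replicates); N = 4–8, mixed sexes.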

[11] = molecular target: T1, Acid ceramidase (Homo sapiens); test: Inhibition of acid ceramidase in human SH-SY5Y cells assessed as increase in intracellular accumulation of Cer (d18:0/16:0) at 10 uM measured up to 6 hrs by LC/MS analysis; type: cell-based; summary of the method: as §1
Mus musculus [12] = test: Neuroprotective activity in ip dosed C57BL/6J/129SvEV mouse model of Gaucher's disease assessed as reduction in GluSph (d18:1) level in brain administered once daily for 14 days measured 1 hr post-last dose by MS analysis; type: functional, organism-based
Summary of the method: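 4L;C* mice (neuropathic Gaucher model) given 30 or 90 mg kg–1 i.p. once daily for 14 days from postnatal day 5; killed 1 h after last dose; brain GluSph (d18:1) measured; N = 4–8 per group, mixed sexes.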

CC(C)CNC(=O)n1c(=O)oc2cc(C3CCN(C)CC3)ccc21
inhibition [1]: inactive | inhibition [2]: Active | inhibition [3]: inactive | inhibition [4]: Dose-dependent effect | Cp(f) [5]: 110 nM | Activity (Mus musculus [6]): Dose-dependent effect | Ratio [7]: 6.4 | inhibition [8]: Tde | inhibition [9]: inactive | Cp(f) [10]: 2320 nM | inhibition [11]: Active | Activity (Mus musculus [12]): Dose-dependent effect
